Test results from ChEMBL document CHEMBL2390926, “Identification of novel FLT3 kinase inhibitors” (Eur J Med Chem, 2013).
Activity calls are given as the source filed them. The calls are words filed in the database; no cut-off is given here.

Columns and labels:
[1] = target: Proto-oncogene tyrosine-protein kinase Src (Homo sapiens) (UniProt P12931); assay: Inhibition of SRC (unknown origin) transfected in mouse Ba/F3 cells up to 1 uM; type: cell-based; details: BaF3
Summary of the method: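 Ba/F3 cells transformed by ROS1 or SRC, dependent on that kinase. Parental Ba/F3 grown with mouse IL-3 served as control. Seeded at 100,000 cells/ml. Eight concentrations (50–6400 nM) run in triplicate with DMSO negative control for 24 h. Viable cells quantified by ATP-lite luminescence, mean ± SEM.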

[2] = target: Proto-oncogene tyrosine-protein kinase ROS (Homo sapiens) (UniProt P08922); assay: Inhibition of ROS1 (unknown origin) transfected in mouse Ba/F3 cells up to 1 uM; type: cell-based; details: BaF3
Chain of Proto-oncogene tyrosine-protein kinase ROS (Homo sapiens) (P08922 whole entry): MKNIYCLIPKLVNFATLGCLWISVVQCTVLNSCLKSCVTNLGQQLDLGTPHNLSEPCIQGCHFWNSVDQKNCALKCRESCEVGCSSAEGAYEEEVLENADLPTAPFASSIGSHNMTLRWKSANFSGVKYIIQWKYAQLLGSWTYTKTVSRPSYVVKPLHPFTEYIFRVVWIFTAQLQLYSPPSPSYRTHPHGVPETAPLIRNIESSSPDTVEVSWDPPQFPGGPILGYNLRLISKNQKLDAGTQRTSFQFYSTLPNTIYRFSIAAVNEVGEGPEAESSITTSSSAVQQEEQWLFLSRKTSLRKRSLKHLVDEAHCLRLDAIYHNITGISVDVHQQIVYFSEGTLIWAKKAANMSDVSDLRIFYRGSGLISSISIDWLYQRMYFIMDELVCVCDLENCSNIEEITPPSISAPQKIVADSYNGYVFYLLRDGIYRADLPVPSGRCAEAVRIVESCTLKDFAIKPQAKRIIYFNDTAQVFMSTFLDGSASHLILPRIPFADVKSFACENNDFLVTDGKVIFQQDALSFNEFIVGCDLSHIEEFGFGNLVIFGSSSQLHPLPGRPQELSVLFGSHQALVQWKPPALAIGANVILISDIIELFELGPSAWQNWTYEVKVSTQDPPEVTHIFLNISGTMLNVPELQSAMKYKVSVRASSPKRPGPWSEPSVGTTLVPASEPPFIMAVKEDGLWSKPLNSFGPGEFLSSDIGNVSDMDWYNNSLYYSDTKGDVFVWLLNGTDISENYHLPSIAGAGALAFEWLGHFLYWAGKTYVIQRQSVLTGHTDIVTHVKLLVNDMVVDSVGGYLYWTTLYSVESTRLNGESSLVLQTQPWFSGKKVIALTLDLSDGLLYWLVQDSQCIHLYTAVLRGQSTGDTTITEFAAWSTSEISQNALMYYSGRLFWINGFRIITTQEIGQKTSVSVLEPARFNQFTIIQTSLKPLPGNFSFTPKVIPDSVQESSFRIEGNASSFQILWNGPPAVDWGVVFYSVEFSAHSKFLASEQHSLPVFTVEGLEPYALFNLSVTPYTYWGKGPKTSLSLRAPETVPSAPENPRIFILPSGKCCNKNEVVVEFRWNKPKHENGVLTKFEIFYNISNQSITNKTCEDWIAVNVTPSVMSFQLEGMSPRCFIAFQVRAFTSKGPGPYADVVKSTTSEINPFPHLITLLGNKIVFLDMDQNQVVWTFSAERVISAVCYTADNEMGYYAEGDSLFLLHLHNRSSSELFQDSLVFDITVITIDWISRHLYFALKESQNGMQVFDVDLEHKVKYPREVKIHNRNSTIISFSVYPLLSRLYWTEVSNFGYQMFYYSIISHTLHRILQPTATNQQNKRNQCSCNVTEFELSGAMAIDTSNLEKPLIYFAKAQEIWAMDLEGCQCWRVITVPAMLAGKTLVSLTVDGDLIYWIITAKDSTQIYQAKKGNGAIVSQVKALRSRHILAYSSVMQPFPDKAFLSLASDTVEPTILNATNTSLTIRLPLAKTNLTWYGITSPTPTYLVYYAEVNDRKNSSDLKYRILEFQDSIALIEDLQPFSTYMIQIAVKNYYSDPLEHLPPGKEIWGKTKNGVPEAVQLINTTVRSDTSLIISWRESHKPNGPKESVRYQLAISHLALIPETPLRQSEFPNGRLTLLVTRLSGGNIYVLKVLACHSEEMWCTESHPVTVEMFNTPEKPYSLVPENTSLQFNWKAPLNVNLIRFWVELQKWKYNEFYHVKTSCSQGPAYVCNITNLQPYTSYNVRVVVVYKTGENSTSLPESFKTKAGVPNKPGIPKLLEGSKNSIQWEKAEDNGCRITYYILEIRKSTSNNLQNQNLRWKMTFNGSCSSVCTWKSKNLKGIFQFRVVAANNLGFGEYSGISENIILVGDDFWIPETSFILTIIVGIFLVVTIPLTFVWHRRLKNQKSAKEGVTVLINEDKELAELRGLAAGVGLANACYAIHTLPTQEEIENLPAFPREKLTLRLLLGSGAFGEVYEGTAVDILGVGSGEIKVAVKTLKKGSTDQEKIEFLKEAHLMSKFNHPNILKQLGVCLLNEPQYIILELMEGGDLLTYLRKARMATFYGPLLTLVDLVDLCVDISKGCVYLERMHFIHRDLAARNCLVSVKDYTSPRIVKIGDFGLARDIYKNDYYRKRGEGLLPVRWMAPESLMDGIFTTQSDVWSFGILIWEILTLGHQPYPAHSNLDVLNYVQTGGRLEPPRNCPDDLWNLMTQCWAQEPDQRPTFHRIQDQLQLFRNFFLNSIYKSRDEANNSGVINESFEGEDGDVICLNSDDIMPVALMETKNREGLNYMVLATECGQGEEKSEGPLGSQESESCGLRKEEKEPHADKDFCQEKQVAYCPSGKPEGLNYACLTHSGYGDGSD

Chain of Proto-oncogene tyrosine-protein kinase Src (Homo sapiens) (P12931 2-536 limits assumed): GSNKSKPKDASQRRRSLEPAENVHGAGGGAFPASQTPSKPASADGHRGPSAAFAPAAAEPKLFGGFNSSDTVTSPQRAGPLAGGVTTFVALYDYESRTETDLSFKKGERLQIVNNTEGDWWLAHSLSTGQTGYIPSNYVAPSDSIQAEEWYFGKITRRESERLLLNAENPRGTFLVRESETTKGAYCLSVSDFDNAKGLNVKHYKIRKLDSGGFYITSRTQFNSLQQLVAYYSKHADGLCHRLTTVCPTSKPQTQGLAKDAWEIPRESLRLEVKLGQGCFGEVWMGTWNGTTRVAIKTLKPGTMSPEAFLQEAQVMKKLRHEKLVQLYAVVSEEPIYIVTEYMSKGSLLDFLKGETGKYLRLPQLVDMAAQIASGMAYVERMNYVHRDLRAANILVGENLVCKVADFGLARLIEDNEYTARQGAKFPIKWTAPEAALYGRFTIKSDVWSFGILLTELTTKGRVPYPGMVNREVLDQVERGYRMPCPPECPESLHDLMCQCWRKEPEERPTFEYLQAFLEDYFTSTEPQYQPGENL

- inhibition [1]: inactive
- inhibition [2]: inactive
SMILES: Fc1ccc(-c2n[nH]cc2-c2ccncc2)cc1Cl
